Source: ChEMBL document CHEMBL1124730, “Acid-stable 2'-fluoro purine dideoxynucleosides as active agents against HIV” (1990)
Active and inactive are the calls of the source. The rule behind the calls is not given here.

How the values were obtained:
H9 [1] = experiment: Percentage of gag protein expression using H9 cells at 0 uM on 7th day; type: functional, Homo sapiens
Method in brief: (§1)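 H9 cells (105) were infected with HIV-1 (500 virus particles per cell) and cultured without or with drug at the stated concentration. On days 7, 10 and 12, the percentage of cells expressing HIV-1 p24 gag protein was scored by indirect immunofluorescence with murine monoclonal antibody M26.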

H9 [2] = experiment: Percentage of gag protein expression using H9 cells at 200 uM on 12th day; type: functional, Homo sapiens; method in brief: as §1
H9 (Homo sapiens) [3] = experiment: Percentage of gag protein expression using H9 cells at 0 uM on 10th day
H9 [4] = experiment: Percentage of gag protein expression using H9 cells at 100 uM on 7th day; type: functional, Homo sapiens; method in brief: as §1
H9 [5] = experiment: Percentage of gag protein expression using H9 cells at 50 uM on 10th day; type: functional, Homo sapiens; method in brief: as §1
H9 [6] = experiment: Percentage of gag protein expression using H9 cells at 100 uM on 10th day; type: functional, Homo sapiens; method in brief: as §1
[7] = test system: Human immunodeficiency virus 1; experiment: Ability to protect CD4+ ATH8 cells from cytopathogenic effect of HIV-1; Active; type: functional, organism-based; conditions: ATH-8
H9 [8] = experiment: Percentage of gag protein expression using H9 cells at 100 uM on 12th day; type: functional, Homo sapiens; method in brief: as §1
H9 (Homo sapiens) [9] = experiment: Percentage of gag protein expression using H9 cells at 0 uM on 12th day
H9 [10] = experiment: Percentage of gag protein expression using H9 cells at 5 uM on 12th day; type: functional, Homo sapiens; method in brief: as §1
H9 [11] = experiment: Percentage of gag protein expression using H9 cells at 20 uM on 7th day; type: functional, Homo sapiens; method in brief: as §1
H9 [12] = experiment: Percentage of gag protein expression using H9 cells at 200 uM on 7th day; type: functional, Homo sapiens; method in brief: as §1
H9 [13] = experiment: Percentage of gag protein expression using H9 cells at 200 uM on 10th day; type: functional, Homo sapiens; method in brief: as §1
H9 [14] = experiment: Percentage of gag protein expression using H9 cells at 20 uM on 10th day; type: functional, Homo sapiens; method in brief: as §1
H9 [15] = experiment: Percentage of gag protein expression using H9 cells at 5 uM on 10th day; type: functional, Homo sapiens; method in brief: as §1
H9 [16] = experiment: Percentage of gag protein expression using H9 cells at 5 uM on 7th day; type: functional, Homo sapiens; method in brief: as §1
H9 [17] = experiment: Percentage of gag protein expression using H9 cells at 20 uM on 12th day; type: functional, Homo sapiens; method in brief: as §1
H9 [18] = experiment: Percentage of gag protein expression using H9 cells at 50 uM on 12th day; type: functional, Homo sapiens; method in brief: as §1
H9 [19] = experiment: Percentage of gag protein expression using H9 cells at 50 uM on 7th day; type: functional, Homo sapiens; method in brief: as §1
[20] = test system: Human immunodeficiency virus 1; experiment: Ability to protect CD4+ ATH8 cells from cytopathogenic effects of HIV-1; No effect; type: functional, organism-based; conditions: ATH-8
[21] = test system: Human immunodeficiency virus 1; experiment: Ability to protect CD4+ ATH8 cells from cytopathogenic effects of HIV-1; Inactive; type: functional, organism-based; conditions: ATH-8

| Compound | Expression (H9 [1]) [%] | Expression (H9 [2]) [%] | Expression (H9 (Homo sapiens) [3]) [%] | Expression (H9 [4]) [%] | Expression (H9 [5]) [%] | Expression (H9 [6]) [%] | Activity [7] | Expression (H9 [8]) [%] | Expression (H9 (Homo sapiens) [9]) [%] | Expression (H9 [10]) [%] | Expression (H9 [11]) [%] | Expression (H9 [12]) [%] | Expression (H9 [13]) [%] | Expression (H9 [14]) [%] | Expression (H9 [15]) [%] | Expression (H9 [16]) [%] | Expression (H9 [17]) [%] | Expression (H9 [18]) [%] | Expression (H9 [19]) [%] | other results |
| --- | --- | --- | --- | --- | --- | --- | --- | --- | --- | --- | --- | --- | --- | --- | --- | --- | --- | --- | --- | --- |
| O=c1[nH]cnc2c1ncn2[C@H]1CC[C@@H](CO)O1 [DIDANOSINE] | 76 | 0 | 73 | 0 | 0 | 0 | Active | 0 | 83 | 74 | 9 | 0 | 0 | 30 | 53 | 73 | 48 | 3 | 0 |  |
| Nc1ncnc2c1ncn2[C@H]1CC[C@@H](CO)O1 | 79 | 0 | 70 | 0 | 0 | 0 |  | 0 | 84 | 86 | 1 | 0 | 0 | 0 | 48 | 48 | 8 | 2 | 0 | Activity [20]: inactive |
| Nc1ncnc2c1ncn2[C@@H]1O[C@H](CO)C[C@H]1F |  |  |  |  |  |  |  |  |  |  |  |  |  |  |  |  |  |  |  | Activity [21]: inactive |
| Nc1ncnc2c1ncn2[C@@H]1O[C@H](CO)C[C@@H]1F [LODENOSINE] | 79 | 0 | 71 | 10 | 20 | 34 |  | 50 | 79 | 66 | 61 | 0 | 0 | 37 | 73 | 58 | 53 | 19 | 18 |  |
| OCC1CC(F)C(n2cnc3c(O)ncnc32)O1 (stereo unspecified) | 76 | 60 | 71 | 34 | 24 | 12 | Active | 53 | 74 | 61 | 58 | 7 | 10 | 52 | 82 | 54 | 61 | 57 | 23 |  |
